Consider three compounds from ChEMBL document CHEMBL2424585, “Biological evaluation of hyperforin and its hydrogenated analogue on bacterial growth and biofilm production” (2013).

The term MIC denotes the lowest concentration found to suppress growth.

Values after ≈ are worked out from the molar mass of the structure shown. Active and inactive are the calls of the source. The calls are words filed in the database; no cut-off is given here.

Holding throughout (type): functional
For assay [1], the system named is Staphylococcus aureus. The assay can be described thus: Antibacterial activity against Staphylococcus aureus EMRSA-15 after 18 hrs by MTT assay. Conditions: EMRSA-15, 18 h. The gist of the method: (§1)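 Broth microdilution MIC per CLSI M7-A6. Serial 2-fold dilutions in cation-adjusted Mueller-Hinton broth (20 mg/L Ca2+, 10 mg/L Mg2+), ranging 16 to 0.25 μg/mL (DMSO stock) or 256 to 0.25 μg/mL (ethanol stock). Inoculum 5 × 10^5 cfu in saline. Incubated 37 °C, 18 h. Growth detected by MTT colour change. MIC = lowest concentration with no visible growth.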

Assay [2] relates to Staphylococcus aureus. The assay can be described thus: Antibacterial activity against methicillin-resistant Staphylococcus aureus ATCC 43300 after 18 hrs by XTT assay. The gist of the method: (§2)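 Mature biofilms grown in TSB + 2% glucose from ~10^5 cfu/mL: 4 h shaken adhesion at 37 °C, medium replaced, then 24 h at 37 °C. Rinsed with PBS, then serial dilutions (150–18.7 or 25–6.25 μg/mL; PEG-200 vehicle for one agent) added for 18 h at 37 °C with shaking. Viability read by XTT–menadione, 2 h dark, 492 nm. MBIC = lowest concentration with no detectable biofilm growth. Triplicate.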

The subject of assay [3] is Staphylococcus aureus. The assay can be described thus: Antibacterial activity against Staphylococcus aureus SA1199B after 18 hrs by MTT assay. Put shortly: as §1
For orientation: Formazan colour is commonly taken as a measure of viable cells.

The subject of assay [4] is Enterococcus faecalis. The assay can be described thus: Antibacterial activity against Enterococcus faecalis ATCC 29212 assessed as reduction of microorganisms in biofilm at 25 ug/ml after 18 hrs by XTT assay relative to untreated control. Details: scale not given: the % may be the effect or the level left. The gist of the method:
(§3)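 Mature 24 h biofilms grown in TSB + 2% glucose were PBS-rinsed and exposed to the stated concentration for 18 h at 37 °C with shaking. Metabolic activity was then measured by XTT (1 mg/mL in PBS) with menadione, 2 h at 37 °C in the dark, absorbance 492 nm. Activity is expressed as OD relative to untreated TSB biofilms. Triplicate.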

The subject of the next assay is Escherichia coli. Description: Antibacterial activity against Escherichia coli ATCC 25922 after 18 hrs by MTT assay. The gist of the method: as §1
The subject of assay [5] is Staphylococcus aureus. Description: Antibacterial activity against Staphylococcus aureus XU212 after 18 hrs by MTT assay. Conditions: XU212, 18 h. The gist of the method: as §1
Assay [6] deals with Enterococcus faecalis. The assay can be described thus: Antibacterial activity against Enterococcus faecalis ATCC 29212 after 18 hrs by XTT assay. Put shortly: as §2
Assay [7] deals with Staphylococcus aureus. Description: Antibacterial activity against methicillin-resistant Staphylococcus aureus Ig5 clinical isolate after 18 hrs by MTT assay. Conditions: Ig5, 18 h. The gist of the method:
as §1

For assay [8], the system named is Staphylococcus aureus. Description: Antibacterial activity against Staphylococcus aureus ATCC 43300 assessed as reduction of microorganisms in biofilm at 25 ug/ml after 18 hrs by XTT assay relative to untreated control. On the set-up: scale not given: the % may be the effect or the level left. The gist of the method: as §3
Assay [9] has as its system Staphylococcus aureus. Description: Antibacterial activity against Staphylococcus aureus ATCC 29213 after 18 hrs by XTT assay. Put shortly: as §2
Assay [10] deals with Staphylococcus aureus. The assay can be described thus: Antibacterial activity against Staphylococcus aureus ATCC 29213 after 18 hrs by MTT assay. Conditions: ATCC 29213, 18 h. The gist of the method:
as §1

Assay [11] concerns Staphylococcus aureus. Description: Antibacterial activity against methicillin-resistant Staphylococcus aureus Ig5 clinical isolate after 18 hrs by XTT assay. The gist of the method: as §2
In assay [12] the test system is Enterococcus faecalis. The assay can be described thus: Antibacterial activity against Enterococcus faecalis ATCC 29212 after 18 hrs by MTT assay. As to conditions: ATCC 29212, 18 h. Put shortly:
as §1

Assay [13] concerns Staphylococcus aureus. The assay can be described thus: Antibacterial activity against methicillin-resistant Staphylococcus aureus Ig5 clinical isolate assessed as reduction of microorganisms in biofilm at 25 ug/ml after 18 hrs by XTT assay relative to untreated control. On the set-up: scale not given: the % may be the effect or the level left. Put shortly: as §3
The subject of assay [14] is Staphylococcus aureus. Description: Antibacterial activity against Staphylococcus aureus ATCC 25923 after 18 hrs by MTT assay. Conditions: ATCC 25923, 18 h. The gist of the method: as §1
Assay [15] concerns Staphylococcus aureus. The assay can be described thus: Antibacterial activity against Staphylococcus aureus ATCC 29213 assessed as reduction of microorganisms in biofilm at 25 ug/ml after 18 hrs by XTT assay relative to untreated control. Details: scale not given: the % may be the effect or the level left. Put shortly: as §3
In assay [16] the test system is Staphylococcus aureus. The assay can be described thus: Antibacterial activity against methicillin-resistant Staphylococcus aureus ATCC 43300 after 18 hrs by MTT assay. As to conditions: ATCC 43300, 18 h. The gist of the method:
as §1

Assay [17] deals with Staphylococcus aureus. The assay can be described thus: Antibacterial activity against Staphylococcus aureus RN4220 after 18 hrs by MTT assay. As to conditions: RN4220, 18 h. Put shortly: as §1
The subject of assay [18] is Enterococcus faecalis. The assay can be described thus: Antibacterial activity against Enterococcus faecalis ATCC 29212 assessed as reduction of microorganisms in biofilm at 37.5 ug/ml after 18 hrs by XTT assay relative to untreated control. Details: scale not given: the % may be the effect or the level left. The gist of the method: as §3
Assay [19] has as its system Staphylococcus aureus. The assay can be described thus: Antibacterial activity against Staphylococcus aureus Ig5 assessed as reduction of microorganisms in biofilm at 37.5 ug/mL after 18 hrs by XTT assay relative to untreated control. Details: scale not given: the % may be the effect or the level left. Put shortly:
as §3

Assay [20] relates to Staphylococcus aureus. Description: Antibacterial activity against Staphylococcus aureus ATCC 43300 assessed as reduction of microorganisms in biofilm at 37.5 ug/ml after 18 hrs by XTT assay relative to untreated control. Details: scale not given: the % may be the effect or the level left. Put shortly: as §3
Assay [21] concerns Staphylococcus aureus. Description: Antibacterial activity against Staphylococcus aureus ATCC 29213 assessed as reduction of microorganisms in biofilm at 150 ug/ml after 18 hrs by XTT assay relative to untreated control. Details: scale not given: the % may be the effect or the level left. The gist of the method: as §3
Assay [22] relates to Staphylococcus aureus. Description: Antibacterial activity against methicillin-resistant Staphylococcus aureus Ig5 clinical isolate assessed as reduction of microorganisms in biofilm at 150 ug/ml after 18 hrs by XTT assay relative to untreated control. Details: scale not given: the % may be the effect or the level left. The gist of the method: as §3

`C1CCC(NC2CCCCC2)CC1.CC(C)=CCC[C@]1(C)[C@@H](CC=C(C)C)C[C@]2(CC=C(C)C)C(=O)C(CC=C(C)C)=C(O)[C@@]1(C(=O)C(C)C)C2=O`: the MIC with Staphylococcus aureus [1] was 2 µg/mL; against Staphylococcus aureus [3], 2 µg/mL; in the assay on Staphylococcus aureus [5], 0.5 µg/mL; against Staphylococcus aureus [7] it was 1 µg/mL; with Staphylococcus aureus [10], 1 µg/mL; in the assay on Enterococcus faecalis [12], 1 µg/mL. For the same compound, the MIC in the assay on Staphylococcus aureus [14] and against Staphylococcus aureus [16] was 1 µg/mL each time. The MBIC in the assay on Staphylococcus aureus [2], in the assay on Enterococcus faecalis [6], in the assay on Staphylococcus aureus [9] and with Staphylococcus aureus [11] was 25 µg/mL throughout. Besides, the Activity with Enterococcus faecalis [4] was 34%; with Staphylococcus aureus [8] it was 21%; in the assay on Staphylococcus aureus [13], 33%; with Staphylococcus aureus [15], 45%. In addition, the MIC entry with Escherichia coli was “inactive”.
With `CCn1cc(C(=O)O)c(=O)c2cc(F)c(N3CCNCC3)cc21` [NORFLOXACIN], the MIC worked out at 0.5 µg/mL (≈ 1.57 µM) in the assay on Staphylococcus aureus [1]; 32 µg/mL (≈ 100 µM) against Staphylococcus aureus [3]; 0.12 µg/mL (≈ 0.376 µM) in the assay with Escherichia coli (ATCC 25922, 18 h); 4 µg/mL (≈ 12.5 µM) against Staphylococcus aureus [5]; 1 µg/mL (≈ 3.13 µM) in the assay on Staphylococcus aureus [17]; 2 µg/mL (≈ 6.26 µM) against Staphylococcus aureus [7]. Moreover, the MIC in the assay on Staphylococcus aureus [10] was found to be 2 µg/mL (≈ 6.26 µM); against Enterococcus faecalis [12], 4 µg/mL (≈ 12.5 µM); with Staphylococcus aureus [14] it was 2 µg/mL (≈ 6.26 µM); in the assay with Staphylococcus aureus [16] it was 4 µg/mL (≈ 12.5 µM).
Regarding `C1CCC(NC2CCCCC2)CC1.CC(C)CCC[C@]1(C)[C@@H](CCC(C)C)C[C@@]2(CCC(C)C)C(=O)[C@]1(C(=O)C(C)C)C(=O)C(CCC(C)C)=C2O` [OCTAHYDROHYPERFORIN DICYCLOHEXYLAMMONIUM SALT], the Activity with Enterococcus faecalis [18] was 45%; in the assay with Staphylococcus aureus [19], 52%; with Staphylococcus aureus [20] it was 47%; in the assay with Staphylococcus aureus [21], 52%; in the assay on Staphylococcus aureus [22], 45%. Besides, the MBIC with Staphylococcus aureus [2] was 37.5 µg/mL; with Enterococcus faecalis [6], 37.5 µg/mL; in the assay with Staphylococcus aureus [9], 150 µg/mL; with Staphylococcus aureus [11] it was 37.5 µg/mL. The MIC against Staphylococcus aureus [3] came out at 4 µg/mL; with Staphylococcus aureus [5] it was 1 µg/mL; in the assay with Staphylococcus aureus [17], 1 µg/mL; against Staphylococcus aureus [7], 4 µg/mL; in the assay on Staphylococcus aureus [10], 4 µg/mL; against Enterococcus faecalis [12], 4 µg/mL. The MIC in the assay with Staphylococcus aureus [14] and against Staphylococcus aureus [16] was 4 µg/mL in each case. Also, the MIC result in the assay on Escherichia coli was “inactive”.
